Sampled rows, rich in hits. Any-hit rate of the full collection: about 0.3%.
BasE inh – BasE siderophore biosynthesis inhibition; purified BasE, fluorescence polarization binding displacement; inhibition, % (no concentration beside the values); 84,000 compounds, 0.1% hits; AID 485350; in the data active = inhibition above about 25%, passing the limit was not always enough;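 note: 0% = negative plate control signal and 100% = positive plate control signal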
LANA-nucl inh – LANA-nucleosome interaction inhibition; FITC-LANA1-23 / chicken nucleosome fluorescence polarization; hits give low values; z-score (concentration not given with the values); 51,000 compounds, 0.3% hits;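 active = both repeat wells score below -2 in polarization z-score versus plate sample wells, excluding overly bright wells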
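Assay system: purified chicken nucleosomes with FITC-labelled LANA N-terminal peptide (1-23) / Probe or stimulus: 50 nM FITC-LANA1-23 probe / Compound dosing: pin-transferred compound, 100 nL / Times: compound with peptide–nucleosome mix 10–45 min at room temperature / Technique: fluorescence polarization, 480 nm excitation, 535 nm parallel and perpendicular emission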
* = called active by the depositor; . = not tested or not shown; ! = a repeat was not active.

SMILES	BasE inh	LANA-nucl inh
O=C1CCC(C(=O)OCN2C(=O)c3ccccc3C2=O)=NN1	1.1	.
CC1=CC(C)=N/C1=C/c1c(O)[nH]c(=O)[nH]c1=O	1.3	-7.64*
Cc1ccc(Cn2c(C(=O)NCc3ccccc3)cc3oc(C)cc32)cc1	1.4	0.128
CCC1CCc2sc(C(=O)N=c3sccn3C)cc2C1 (stereo not given)	-2.5	.
Cc1cc(C)nc(Nc2n[nH]c(COc3ccc4ccccc4c3)n2)n1	-1.0	0.259
COc1cccc2c1C(=O)c1c(O)c3c(c(O)c1C2=O)C[C@@](O)(C(C)=O)C[C@@H]3OC1CC(N)C(O)C(C)O1 (stereo not given in full)	15.4	-6.03*
CC(=O)Nc1ccc(C#N)c(OC(F)F)c1	2.8	.
NC(=O)Cn1cnc2ccccc21	0.7	0.138
Cc1cc2c(n1-c1ccc(C(=O)O)cc1)CCCC2	30.5*	0.837
COc1cccc(NC(=O)Cn2ncc3c2-c2ccccc2OC3)c1	-0.9	-2.31*
C[n+]1cccc2ccc(O)cc21	20.0	-6.72*
C#CCSc1nc2cc(Cl)ccc2o1	-0.4	.
CN1CCN(c2nc(C#N)c(C#N)nc2C(C#N)=C2Nc3ccccc3N2)CC1	0.9	-1.58
Cc1cc(O)c(Cc2cc(Cl)c3cccnc3c2O)c(=O)o1	77.8*	.
N#Cc1c(=O)n(O)c2ccccc2[n+]1[O-]	2.1	-12.7*
Cc1sc2ncnc(NCC3CN(Cc4ccccc4)CCO3)c2c1C (stereo not given)	-0.9	.
O=C(OCc1cccc(COC(=O)c2ccccc2)c1F)c1ccccc1	1.0	.
O=C(c1ccc(O)cc1)c1ccc(O)cc1O	31.3*	0.208
CCNC(=S)N1CCN(S(=O)(=O)c2ccc(Cl)cc2)CC1	3.5	-2.15*
CC1CCc2onc(C(=O)NC3=NN(c4ccccc4)CC3)c2C1 (stereo not given)	1.1	.
CC(=O)OCCNc1cc(Cl)c2noc3c2c1C(=O)c1ccccc1-3	8.2	-3.71*
Cc1csc(C(C#N)C(=O)CSc2cc(C)c3ccccc3n2)n1 (stereo not given)	2.4	.
C=CCN1C(=O)/C(=C2/SC(C)=C(C)N2CC)SC1=Nc1c(C)n[nH]c1C	0.9	-0.886
Cc1cc(C)nc(Nc2n[nH]c(-c3cccnc3)n2)n1	26.5*	-0.464
Cc1[nH]n(-c2ccccc2)c(=O)c1/C=N/O	1.7	-0.0215
SMILES	BasE inh	LANA-nucl inh
O=C(O)c1ccccc1C1=Nc2ccc(O)cc2Oc2cc(O)ccc21	38.2	-6.08*
CCCN(CCC)S(=O)(=O)c1ccc(C(=O)Nc2ccc3c(c2)OCO3)cc1	0.3	-0.548
CC(C)c1nc(NCc2ccccc2)c(C#N)c2c1CCCC2	1.6	0.065
CCCCOC(=O)c1ccc(N2C(=O)CC(N3CCC(C(N)=O)CC3)C2=O)cc1 (stereo not given)	-1.1	-0.095
O=C(Nc1ccccc1)C1CCCN1C(=O)Nc1ccc(F)cc1 (stereo not given)	-0.2	-0.355
N#C/C(=C(/O)CSc1ncnc2c1cnn2-c1ccccc1)c1nc2ccccc2[nH]1	-1.3	.
CC(C)C(c1nnnn1CCc1ccccc1)N1CCCC1 (stereo not given)	0.3	-0.128
O=C(Nc1ccc2c(c1)oc1ccccc12)C1CCCO1 (stereo not given)	0.0	-0.432
CC(C)(C)OC(=O)N1CC=C2C(C1)C(c1cccc(F)c1)C(C#N)=C(N)C2(C#N)C#N (stereo not given)	-12.4	1.8
Cc1cc(O)cc(=O)n1C	0.5	0.066
COC(=O)C(NC(=O)NC1CCCCC1)C(C)C (stereo not given)	-1.2	-1.25
N#Cc1c(NCc2ccccc2)ncc2c1Nc1ccccc1C2	-0.9	-3.26*
CS(=O)(=O)c1ccc(NC(=O)C2CCCC2)cc1	-4.0	.
CSc1scc2c1C(=O)CC(C)(C)C2	-0.9	.
Cc1cc(C)c2c(n1)SCC(=O)N2CCCC(=O)NCc1ccccc1	1.1	-0.903
COc1ccc(N/C(C)=C/C(=O)c2ccccc2)cc1	0.5	-0.321
CCOC(=O)c1ccccc1NC(=O)/C(C#N)=C/c1ccc(-c2ccc(Cl)cc2)o1	9.7	-4.28*
O=c1ccc2cc3c4c(c2o1)CCCN4CCC3	17.0	-5.21*
O=c1[nH]nc2c3c(cccc13)-c1ccccc1-2	-2.8	1.91
O=C1OC(c2ccccc2)=N/C1=C\c1ccc(N2CCOCC2)cc1	3.6	.
Cc1ccccc1-c1ocnc1C(=O)NCc1ccc(C(F)(F)F)cc1	3.1	0.077
O=C(Cc1ccc(F)cc1)Nc1cc(=O)[nH]c(=O)[nH]1	1.0	-2.17*
CN1N=C2c3ccccc3CCCC2C1c1ccc2c(c1)OCO2 (stereo not given)	0.5	.
O=C(CSc1nnnn1-c1ccc(O)cc1)N1CCSC1c1ccccc1F (stereo not given)	1.7	.
COc1cn(-c2ccccc2)nc1C(=O)Nc1ccc2nc(C)sc2c1	-2.9	.
SMILES	BasE inh	LANA-nucl inh
O=C(Nc1ccccc1)N1CCCN(Cc2ccc(F)cc2)CC1	-2.2	1.7
c1cnc2c(c1)NC1(CCCCC1)N2	29.1	-3.64*
Cc1cc(C(=O)COC(=O)c2ccc(S(=O)(=O)N3CCCC3)cc2)c(C)n1Cc1cccs1	0.6	.
O=C(CSCc1ccccc1)Nc1cc(=O)[nH]c(=O)[nH]1	0.9	-0.529
NS(=O)(=O)c1ccc(N2CCOCC2)c(C(=O)O)c1	1.1	.
Cc1ccc(-c2csc(NC3OC(=O)c4c#cccc43)n2)cc1 (stereo not given)	-2.8	2.64
O=C(N/N=C1\CCS(=O)(=O)c2ccc(F)cc21)c1ccc(O)cc1	55.1*	.
C/C(=N\NC(=O)c1ccc(O)cc1)c1ccc(S(=O)(=O)NCc2ccco2)cc1	28.6*	.
NC(=O)CC12CC3CC(C1)CC(CC(N)=O)(C3)C2	56.6*	1.34
COc1ccccc1C1C2=C(CC(C)(C)CC2=O)Nc2nc3ccccc3n21 (stereo not given)	1.1	-0.738
NC(c1ccccc1)c1ccccc1	-1.8	.
Cc1ccc(C)n1-c1cc(Cl)ccc1C(=O)O	84.9*	-0.209
CC(On1nnc2ccc(C(F)(F)F)cc21)C(=O)Nc1ccc(C#N)cc1 (stereo not given)	1.1	.
N#C/C(=C/c1ccc(-c2ccc(S(N)(=O)=O)cc2)o1)C(=O)Nc1cc(Cl)ccc1Cl	29.9	-5.68*
CC(C)N1CC=C2C(C1)C(c1ccccc1Cl)C(C#N)=C(N)C2(C#N)C#N (stereo not given)	25.7*	-2.35*
NC(=O)C1CCN(C(=O)/C=C2\Sc3ccccc3NC2=O)CC1	-0.9	2.39
CC1CCC(n2cccc2)CC1 (stereo not given)	0.8	.
Cc1oc2ccc(O)c(CN3CCC(C)CC3)c2c1C(=O)Nc1cccc(C(F)(F)F)c1	-1.2	0.031
CCc1ccc(NC(=O)CN2C(=O)c3ccccc3S2(=O)=O)cc1	2.2	0.835
CCOC(=O)c1cc(-c2ccc(/C=C(\C#N)C(N)=C(C#N)C#N)o2)ccc1Cl	6.5	-4.52*
COc1cc2c(cc1NC(C)C(=O)N1CCCC1)oc1ccccc12 (stereo not given)	0.4	.
N#Cc1ccsc1/N=C/c1ccccc1	.	-0.415
S=c1[nH]c2cc(Cl)c3cccnc3c2o1	51.3*	2.53
CCN1CCN(CCN=C2NS(=O)(=O)C(c3ccc(F)cc3)=C2C)CC1	-4.3	.
O=C1Oc2ccccc2C2c3sc(=O)[nH]c3SC(c3ccccc3)C12 (stereo not given)	0.1	-0.435
SMILES	BasE inh	LANA-nucl inh
Nc1ccc(N2CCOCC2)c(N)c1	36.8*	2.52
O=c1oc2ccccc2c(O)c1Cc1cc(Cl)c2cccnc2c1O	23.4	.
Cc1ccc(NC(=O)c2cc3c(=O)n(Cc4ccco4)ccc3nc2C)cc1	-2.5	-0.429
O=c1[nH]c2c(c(=O)[nH]1)CN(Cc1ccc(F)cc1)CC2	-0.9	-0.357
COc1ccc(S(=O)(=O)NNC(N)=S)cc1	-0.6	0.255
O=C1CS(=O)(=O)C(c2cccs2)N1CC1CC1 (stereo not given)	.	0.767
O=C1CSc2sc(=S)sc2S1	28.2*	.
Cc1ccc(CN2CCC(CNC(=O)Nc3ccccc3)CC2)cc1	1.6	0.044
Cc1ccc(C)n1-c1cc(Cl)ccc1N1CCCCC1	-1.2	.
N#C/C(=C/c1ccc(-c2cc(C(=O)O)ccc2Cl)o1)C(=O)NCCc1c[nH]c2ccccc12	30.8*	-0.032
COc1ccc(-c2csc(-n3[nH]c(C)c(C(c4ccc(Cl)cc4)C(C#N)C(N)=O)c3=O)n2)cc1 (stereo not given)	34.9*	-0.008

High-throughput results: PubChem, ICCB-Longwood Screening Facility, Harvard Medical School
